# Bioassay records (PubChem)
# CHRM4 antagonist – antagonists of human muscarinic M4 receptor (CHRM4); CHO-hM4 cells, ACh EC80, Fluo-8 calcium fluorescence; inhibition, % at 3 µM; 360,000 tested, 0.73% active;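 active = inhibition above its plate's cutoff, the mean inhibition of sample wells plus 3 SD, cut at about 27% in these data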;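 note: 0% = acetylcholine EC80 with DMSO and 100% = DMSO without agonist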
# CHRM5 antagonist – blocks acetylcholine activation of human M5 receptor; CHO-hM5 cells, Fluo-8 calcium fluorescence, ACh EC80; P08912; inhibition, % at 3 µM; 360,000 tested, 0.59% active;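 active = inhibition above a per-plate cutoff, the mean of that plate's test compounds plus 3 SD, cut at about 27% in these data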;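 note: 0% = acetylcholine EC80 with DMSO and 100% = DMSO without agonist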
# Target sequence (P08912 whole entry, looked up): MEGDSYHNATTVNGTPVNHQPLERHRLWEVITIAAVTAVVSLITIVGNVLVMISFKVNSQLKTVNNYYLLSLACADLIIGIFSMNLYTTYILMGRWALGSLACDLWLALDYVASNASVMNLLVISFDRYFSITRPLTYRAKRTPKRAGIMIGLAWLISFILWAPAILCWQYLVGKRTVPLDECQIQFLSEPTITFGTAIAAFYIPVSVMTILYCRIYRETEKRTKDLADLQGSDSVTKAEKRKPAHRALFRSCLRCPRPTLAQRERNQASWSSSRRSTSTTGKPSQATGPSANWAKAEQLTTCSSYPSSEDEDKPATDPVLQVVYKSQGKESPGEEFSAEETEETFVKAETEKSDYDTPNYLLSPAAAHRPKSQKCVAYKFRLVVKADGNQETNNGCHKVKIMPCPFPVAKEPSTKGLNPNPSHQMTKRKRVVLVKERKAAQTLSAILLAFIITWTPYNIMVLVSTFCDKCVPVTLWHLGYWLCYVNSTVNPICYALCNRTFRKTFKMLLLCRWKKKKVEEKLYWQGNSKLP
# M4 ag – CHRM4 agonism in calcium assay; P08173; CHO-K1 hM4/Gqi5, Fluo-8 calcium fluorescence; vehicle 0%, full acetylcholine response 100%; activation, % at 3 µM; 360,000 tested, 0.14% active; AID 624127;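 active = activation above the run mean over all test wells plus 3 SD, cut at about 32% in these data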;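 note: peak over basal fluorescence ratio per well then scaled between controls; 0% = DMSO wells and 100% = acetylcholine at EC100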
# CHRM5 PAM – positive allosteric modulators of human muscarinic M5 receptor. activation, % at 3 µM. P08912. 360,000 tested, 0.3% active. CHO-K1 hM5, Fluo-8 calcium, ACh EC20 PAM; 0% = ACh EC20, 100% = ACh EC100;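 active = activation above the run cutoff, the mean activation of all test compounds plus 3 SD, cut at about 18% in these data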
#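 Assay system: CHO-K1 hM5 cells / Incubation: Fluo-8 loading 80 min at 37 °C plus 30 min room temperature / Technique: Fluo-8 calcium dye fluorescence, kinetic read / Repeats: single replicate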
# M4 PAM – positive allosteric modulators of human muscarinic M4 receptor | P08173 | 360,000 tested, 0.4% active | CHO-K1 hM4/Gqi5, Fluo-8 calcium fluorescence, ACh EC20; 0% = ACh EC20, 100% = maximal ACh | activation, % at 3 µM;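 active = activation above its plate's cutoff, the mean activation of sample wells plus 3 SD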
# CHRM5 agonist – CHRM5 agonism in calcium assay; CHO-K1 hM5 cells, Fluo-8 calcium fluorescence; 0% DMSO wells, 100% maximal acetylcholine response; activation, % at 3 µM; 360,000 tested, 0.19% active; AID 624037;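 active = activation above the run's mean over test compounds plus 3 SD, cut at about 23% in these data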;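 note: signal is peak over basal fluorescence ratio across the kinetic read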
# * = called active by the depositor; ! = a repeat was not active. Shown are actives, neighbours in structure and some others; about 1.9% of the full set was active somewhere.
SMILES,CHRM4 antagonist,CHRM5 antagonist,M4 ag,CHRM5 PAM,M4 PAM,CHRM5 agonist
CCOc1ccccc1NC(=O)c1cc(C(=O)Nc2ccccc2OCC)cc(N2C(=O)CCC2=O)c1,3,29*,9,-17,-9,-1
CCOc1ccc(OCC(=O)N2CCOCC2)cc1,5,2,0,-5,1,-2
C=CCn1c(C)c(C(C)=O)c(N2CCCC2)nc1=S,72*,-1,0,7,-14,-13
Cc1cccc(N2CCN(C(=O)Cn3sc4nc(C)cc(C)c4c3=O)CC2C)c1 (stereo not drawn),54*,16,28,-16,-16,13
C[C@H](CO)N1C[C@H](C)[C@@H](CN(C)C(=O)NC2CCCCC2)Oc2ccc(NS(C)(=O)=O)cc2C1=O,-6,-1,4,7,7,3
CCOC(=O)C1CCCN(C(=O)c2cccc3ccccc23)C1 (stereo not drawn),14,8,0,-2,-6,-1
CCN(CC(=O)Nc1ccccc1C(F)(F)F)C(=O)c1ccc2c(c1)NC(=O)C(C)S2 (stereo not drawn),-7,2,6,2,-3,1
N/C(Cc1ccccc1Sc1ccccc1)=N\O,-1,11,2,-7,4,0
CCC(C)(C)c1ccc(OCCCC[n+]2cccc(C)c2C)c(C(C)(C)CC)c1,62*,47*,9,-27,-16,-19
CC(=O)Oc1ccc(-c2ccc(C(=O)Nc3cccc(S(=O)(=O)N4CCOCC4)c3)cc2)cc1,10,6,16,-2,-14,0
CSc1nsc(SC)c1C(=O)NC(=O)Nc1cccnc1,-3,-11,0,22*,3,4
Cc1ccsc1/C=N/NC(=O)CC(=O)NCC(C)C,-5,-5,2,6,2,-3
CC(C)(C)OC(=O)N1CCc2onc(-c3ccccc3[N+](=O)[O-])c2C1=O,-4,-8,2,5,1,2
Cc1cccc(-n2c(SCC(=O)N3CCN(c4ccccn4)CC3)nnc2N2CCOCC2)c1,-4,9,2,7,3,-2
COc1ccc([C@H]2CC(=O)C=C(c3ccc(CNC(=O)OC(C)(C)C)cc3)C2)cc1,28*,27,25,-39,-14,2
Cc1ccc(OCCCN2CCC(C(O)(c3ccccc3)c3ccccc3)CC2)cc1,62*,77*,25,-24,-14,2
O=C1/C(=C/c2ccsc2)N2CCC1CC2,5,11,10,-4,-5,-3
OC(c1ccc(F)cc1)c1nc(-c2cc3ccccc3o2)cs1 (stereo not drawn),20,7,61*,-15,-10,15
CC(=O)c1c(N2CCCC2)nc(=S)n(-c2ccccc2)c1C,47*,5,1,-4,-17,-8
Cc1cc(C(=O)NNC(=O)/C=C/c2ccco2)c(C)o1,-18,-2,0,6,10,3
O=C(CCNC(=O)c1ccc([N+](=O)[O-])cc1)NNC(=O)c1ccccc1F,-11,-3,0,1,26*,1
CSc1nncc(-c2ccc(F)c(F)c2)n1,8,6,0,0,-4,0
NC(=S)Nn1c(-c2ccccc2)nc2ccccc2c1=O,-2,-4,2,22*,18,2
CC(=O)Nc1sc(C)c(C)c1C(=O)OCC(=O)N(CC(C)C)C1CCS(=O)(=O)C1 (stereo not drawn),-9,3,2,4,23*,2
O=C(Cn1cnc2c(nnn2Cc2ccccc2)c1=O)c1ccccc1,-22,0,5,-4,18*,2
O=C(Nc1ccc(Br)c(C(F)(F)F)c1)c1ccc(C(F)(F)F)cc1,34*,31*,10,-34,-18,-4
CC1(c2ccc(OC(F)F)cc2)NC(=O)N(CC(=O)Nc2ccccc2)C1=O (stereo not drawn),17,16,67*,-4,-14,44*
CCOC(=O)CC1C(=O)NCCN1C(=O)COc1ccc(C(C)(C)C)cc1 (stereo not drawn),7,-9,2,5,2,0
